# Tests used:
# [1] = test system: chloroquine-sensitive strain 3D7 of Plasmodium falciparum; test: In vitro antimalarial assay; type: cell-based; details: for activity in CQ-sensitive strain (in words): 3D7; for IC50: Plasmodium falciparum, 3D7, 72 h, read-out: IC50 Pf3D7; for selectivity index (SI) Pf3D7: ratio CC50 (VERO)/IC50 (Pf3D7)
# [2] = test system: chloroquine-resistant strain K1 of Plasmodium falciparum; test: In vitro antimalarial assay; type: cell-based; details: for IC50: Plasmodium falciparum, K1, 72 h, read-out: IC50 PfK1; for selectivity index (SI) PfK1: ratio CC50 (VERO)/IC50 (PfK1)
# [3] = test system: VERO cell line; test: Cytotoxicity assay against Vero cell line; type: cell-based, monkey; details: read-out: cytotoxicity CC50 in VERO cell line; VERO cells, 72 h, resazurin
# [4] = test system: Plasmodium yoelii nigeriensis (a multidrug-resistant) parasite; test: In vivo antimalarial assay in Swiss mice; details: for cure on day 28: cured/treated; for survival on day 28: survivors/treated
# Outline: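 Multidrug-resistant P. yoelii nigeriensis infection in albino Swiss mice, five per group. Test compound given orally at 100 mg/kg daily × 4 days. Reference: α/β-arteether 7.5 mg/kg × 3 days. Untreated infected controls were included. Parasitaemia was assessed by Giemsa-stained smears, with % suppression on day 4 post infection. Survival and cure were followed to day 28, and MST was recorded.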
# [5] = Cytotoxicity assay against Vero cell line; type: cell-based, monkey; details: monkey, Vero cells (monkey kidney cell line)
# [6] = 100 mg/kg × 4 days, oral, P. yoelii-MDR
# [7] = 7.5 mg/kg × 3 days, reference drug
Structure (SMILES),IC50 [1],IC50 [2],selectivity index (SI) PfK1 [2],selectivity index (SI) Pf3D7 [1],also measured
"CN(c1ccnc2cc(C(F)(F)F)ccc12)[C@@H](Cc1ccccc1)CN1CCOCC1 [10e, (S)-N-Methyl-N-(1-morpholino-3-phenylpropan-2-yl)-7-(trifluoromethyl)quinolin-4-amine]",3890 ± 500 nM,,,,activity in CQ-sensitive strain (in words) [1]: inactive
"CN(CCCN1CCOCC1)c1ccnc2cc(C(F)(F)F)ccc12 [11c, N-Methyl-N-(3-morpholinopropyl)-7-(trifluoromethyl)quinolin-4-amine]",880 ± 280 nM,820 ± 60 nM,>243,>227,
"CC(C)C[C@@H](CN1CCCCC1)N(C)c1ccnc2cc(Cl)ccc12 [9c, (S)-7-Chloro-N-methyl-N-(4-methyl-1-(piperidin-1-yl)pentan-2-yl)quinolin-4-amine]",150 ± 140 nM,420 ± 230 nM,166,463,
"CC(C)C[C@@H](CN1CCCC1)N(C)c1ccnc2cc(C(F)(F)F)ccc12 [9h, (S)-N-Methyl-N-(4-methyl-1-(pyrrolidin-1-yl)pentan-2-yl)-7-(trifluoromethyl)quinolin-4-amine]",1240 nM,1600 ± 910 nM,33,42,
"CN(CCCN1CCCC1)c1ccnc2cc(C(F)(F)F)ccc12 [11d, N-Methyl-N-(3-(pyrrolidin-1-yl)propyl)-7-(trifluoromethyl)quinolin-4-amine]",90 ± 20 nM,310 ± 150 nM,252,,"CC50 [3]: 78200 nM; MST ([4]; 100 mg/kg × 4 days, oral): 8.8 days; % suppression on day 4 post infection [4, 6]: 99.85%; cure on day 28 ([4]; 100 mg/kg × 4 days, oral): 0/5 cured; survival on day 28 ([4]; 100 mg/kg × 4 days, oral): 0/5"
"CCN(CC)C[C@H](CC(C)C)N(C)c1ccnc2cc(Cl)ccc12 [9e, (S)-N^2-(7-Chloroquinolin-4-yl)-N^1,N^1-diethyl-N^2,4-dimethylpentane-1,2-diamine]",230 ± 100 nM,540 ± 30 nM,112,262,
"CN(c1ccnc2cc(Cl)ccc12)[C@@H](Cc1ccccc1)CN1CCOCC1 [10a, (S)-7-Chloro-N-methyl-N-(1-morpholino-3-phenylpropan-2-yl)quinolin-4-amine]",1200 ± 780 nM,1380 ± 70 nM,24,28,
"CCN(CC)C[C@H](CC(C)C)N(C)c1ccnc2cc(C(F)(F)F)ccc12 [9i, (S)-N^1,N^1-diethyl-N^2,4-dimethyl-N^2-(7-(trifluoromethyl)quinolin-4-yl)pentane-1,2-diamine]",3800 ± 1050 nM,2500 ± 1030 nM,21,14,
"CCN(CC)CCCC(C)Nc1ccnc2cc(Cl)ccc12 (centres unmarked) [chloroquine, reference compound]",,795 ± 150 nM,,,
"CN(CCCN1CCCCC1)c1ccnc2cc(Cl)ccc12 [11a, 7-Chloro-N-methyl-N-(3-(piperidin-1-yl)propyl)quinolin-4-amine]",40 nM,60 ± 40 nM,1782,,CC50 [3]: 107000 nM
"CC(C)CC(CN1CCOCC1)N(C)c1ccnc2cc(Cl)ccc12 (centres unmarked) [9b, 7-Chloro-N-methyl-N-(4-methyl-1-morpholinopentan-2-yl)quinolin-4-amine]",1160 ± 260 nM,1190 ± 530 nM,43,44,CC50 [3]: 50800 nM
"CN(c1ccnc2cc(C(F)(F)F)ccc12)[C@@H](Cc1ccccc1)CN1CCCCC1 [10f, (S)-N-Methyl-N-(1-phenyl-3-(piperidin-1-yl)propan-2-yl)-7-(trifluoromethyl)quinolin-4-amine]",1370 ± 520 nM,,,,activity in CQ-sensitive strain (in words) [1]: inactive
"CN(c1ccnc2cc(C(F)(F)F)ccc12)[C@@H](Cc1ccccc1)CN1CCCC1 [10g, (S)-N-Methyl-N-(1-phenyl-3-(pyrrolidin-1-yl)propan-2-yl)-7-(trifluoromethyl)quinolin-4-amine]",680 ± 160 nM,1770 nM,22,58,"MST ([4]; 100 mg/kg × 4 days, oral): 7.2 days; % suppression on day 4 post infection [4, 6]: 62.30%; cure on day 28 ([4]; 100 mg/kg × 4 days, oral): 0/5 cured; survival on day 28 ([4]; 100 mg/kg × 4 days, oral): 0/5"
"CC(C)C[C@@H](CN1CCCCC1)N(C)c1ccnc2cc(C(F)(F)F)ccc12 [9g, (S)-N-Methyl-N-(4-methyl-1-(piperidin-1-yl)pentan-2-yl)-7-(trifluoromethyl)quinolin-4-amine]",2000 ± 60 nM,2040 ± 400 nM,21,21,
"CCN(CC)C[C@H](Cc1ccccc1)N(C)c1ccnc2cc(C(F)(F)F)ccc12 [10h, (S)-N^1,N^1-Diethyl-N^2-methyl-3-phenyl-N^2-(7-(trifluoromethyl)quinolin-4-yl)propane-1,2-diamine]",1750 ± 160 nM,,,,activity in CQ-sensitive strain (in words) [1]: inactive
"CC(C)C[C@@H](CN1CCOCC1)N(C)c1ccnc2cc(C(F)(F)F)ccc12 [9f, (S)-N-Methyl-N-(4-methyl-1-morpholinopentan-2-yl)-7-(trifluoromethyl)quinolin-4-amine]",2720 ± 1440 nM,2250 ± 770 nM,30,25,
"CC(C)C[C@@H](CN1CCCC1)N(C)c1ccnc2cc(Cl)ccc12 [9d, (S)-7-Chloro-N-methyl-N-(4-methyl-1-(pyrrolidin-1-yl)pentan-2-yl)quinolin-4-amine]",80 nM,180 ± 150 nM,261,588,"MST ([4]; 100 mg/kg × 4 days, oral): 9.4 days; % suppression on day 4 post infection [4, 6]: 99.99%; cure on day 28 ([4]; 100 mg/kg × 4 days, oral): 0/5 cured; survival on day 28 ([4]; 100 mg/kg × 4 days, oral): 0/5"
"COc1cc([C@@H]2c3cc4c(cc3[C@H](O)[C@H]3COC(=O)[C@H]23)OCO4)cc(OC)c1OC [Podophyllotoxin, reference compound]",,,,,CC50 at 72 h [5]: 4000 nM
"CN(c1ccnc2cc(Cl)ccc12)[C@@H](Cc1ccccc1)CN1CCCCC1 [10b, (S)-7-Chloro-N-methyl-N-(1-phenyl-3-(piperidin-1-yl)propan-2-yl)quinolin-4-amine]",280 ± 130 nM,490 ± 150 nM,142,,
"CCO[C@H]1O[C@@H]2O[C@@]3(C)CC[C@H]4[C@H](C)CC[C@@H]([C@H]1C)[C@@]24OO3 [α/β-arteether, reference compound]",,,,,"% suppression on day 4 post infection [4, 7]: 100%; MST [4, 7]: >28 days; cure on day 28 [4, 7]: 5/5 cured; survival on day 28 [4, 7]: 5/5"
"CN(CCCN1CCCC1)c1ccnc2cc(Cl)ccc12 [11b, 7-Chloro-N-methyl-N-(3-(pyrrolidin-1-yl)propyl)quinolin-4-amine]",190 nM,110 ± 70 nM,729,422,"CC50 [3]: 80200 nM; MST ([4]; 100 mg/kg × 4 days, oral): 8.8 days; % suppression on day 4 post infection [4, 6]: 99.8%; cure on day 28 ([4]; 100 mg/kg × 4 days, oral): 0/5 cured; survival on day 28 ([4]; 100 mg/kg × 4 days, oral): 0/5"
"CCN(CC)C[C@H](Cc1ccccc1)N(C)c1ccnc2cc(Cl)ccc12 [10d, (S)-N^2-(7-Chloroquinolin-4-yl)-N^1,N^1-diethyl-N^2-methyl-3-phenylpropane-1,2-diamine]",210 ± 110 nM,330 ± 60 nM,240,376,
"CN(c1ccnc2cc(Cl)ccc12)[C@@H](Cc1ccccc1)CN1CCCC1 [10c, (S)-7-Chloro-N-methyl-N-(1-phenyl-3-(pyrrolidin-1-yl)propan-2-yl)quinolin-4-amine]",60 ± 160 nM,100 nM,577,963,"MST ([4]; 100 mg/kg × 4 days, oral): 9 days; % suppression on day 4 post infection [4, 6]: 93.99%; cure on day 28 ([4]; 100 mg/kg × 4 days, oral): 0/5 cured; survival on day 28 ([4]; 100 mg/kg × 4 days, oral): 0/5"
